Source: PubChem
Only some compounds are listed: those with a hit (about 2.9% of all), similar ones and a draw of the others.
CHO-K1 Ca antag: nonselective inhibitor or artifact in parental CHO-K1 cells. ATP-induced calcium, Fluo-8 fluorescence. inhibition, % at 3 µM. 0.6% of 360,000 active;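 active = inhibition above a per-plate cutoff, the plate's mean sample inhibition plus 3 SD, cut at about 24% in these data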;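 note: 0% = DMSO plus EC80 ATP and 100% = DMSO alone without ATP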
M1 ag parental: counter-screen for M1 agonists: effect in parental CHO-K1 cells; Fluo-8 calcium fluorescence; scaled to maximal ATP response, vehicle zero; activation, % at 3 µM; 0.48% of 360,000 active; AID 602248; in the data active = activation above about 15%;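 note: untransfected CHO-K1 host cells lacking M1 receptor as counterscreen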
OX1R antag-1: blocks the human orexin 1 receptor. inhibition, % at 5 µM. CHO/OX1R cells, Fluo-8 calcium fluorescence, orexin A. 0.43% of 330,000 active. O43613;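 active = inhibition above its plate's threshold, mean inhibition of all tested compounds on the plate plus 3 SD, cut at about 37% in these data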;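 note: 0% = orexin A challenge wells and 100% = SB-334867-A antagonist wells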
Target sequence (O43613 whole entry, looked up): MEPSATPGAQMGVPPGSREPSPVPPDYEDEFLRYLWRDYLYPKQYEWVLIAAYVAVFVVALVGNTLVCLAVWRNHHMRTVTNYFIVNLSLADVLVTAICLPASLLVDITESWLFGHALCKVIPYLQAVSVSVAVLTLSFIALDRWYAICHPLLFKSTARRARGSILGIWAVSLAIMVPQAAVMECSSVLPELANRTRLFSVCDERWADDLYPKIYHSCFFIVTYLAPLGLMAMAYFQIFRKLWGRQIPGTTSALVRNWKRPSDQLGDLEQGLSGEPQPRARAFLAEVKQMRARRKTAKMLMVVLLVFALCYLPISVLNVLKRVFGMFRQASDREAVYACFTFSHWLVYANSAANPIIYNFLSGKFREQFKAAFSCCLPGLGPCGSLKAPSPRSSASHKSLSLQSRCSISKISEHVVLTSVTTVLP
M1 PAM parental: M1 PAM counterscreen hit in parental CHO-K1 cells; ATP EC20, Fluo-8 calcium fluorescence; 0% at ATP EC20, 100% at ATP max; activation, % at 3 µM; 0.02% of 360,000 active;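 active = activation above the run cutoff, the mean activation of all test compounds plus 3 SD, cut at about 40% in these data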;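 note: peak over basal fluorescence ratio in a 140 s read after ATP addition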
OX1R antag-2: OX1R (human) antagonism; O43613; OX1R-expressing cells, FRET antagonist read-out; inhibition, % at 6.6 µM; 1.8% of 330,000 active; AID 485270; in the data active = inhibition mostly above about 38%, no sharp cut-off; inactive = mostly below about 40%;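 note: 0% = agonist challenge alone and 100% = reference antagonist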
CHO parental Ca: counter-screen for OX1R antagonists: effect in parental CHO cells; parental CHO-K1, ATP-induced calcium, Fluo-8 fluorescence; inhibition, % at 5.6 µM; 0.63% of 330,000 active; AID 463079;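 active = inhibition above that plate's mean sample inhibition plus 3 SD, cut at about 26% in these data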;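 note: 0% = ATP-challenged DMSO wells and 100% = DMSO wells without ATP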
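Test system: untransfected parental CHO cell line. Compound: one dose, 5.6 µM nominal. Detection: intracellular calcium via Fluo-8 no-wash fluorescent dye. Measure: % inhibition. Benchmarks: ATP-challenged DMSO wells low, unchallenged DMSO wells high.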
An asterisk follows results filed as active; x = not tested or not shown.

SMILES	CHO-K1 Ca antag	M1 ag parental	OX1R antag-1	M1 PAM parental	OX1R antag-2	CHO parental Ca
COc1cccc(N2C(=O)CC(N3CCN(CCN=CC4=C(O)CC(C)(C)CC4=O)CC3)C2=O)c1 (stereo not drawn)	10	19*	-9	12	10	-3
O=C1c2ccc(Oc3ccc4c(c3)C(=O)N(CCCCO)C4=O)cc2C(=O)N1CCCCO	-4	4	0	3	73	-9
CCCCNC(=O)C[C@@H]1C[C@@]2(C(=O)OC)CCCCC=C2N(Cc2ccccc2)C1=O	-11	3	x	7	x	x
COc1cc(C(=O)ON=C2C=C(C)C(=O)C(C)=C2)cc(OC)c1OC	-11	1	-15	21	75*	-4
Cc1ccccc1C1C(C#N)=C(N)N(N(C)C)C2=C1C(=O)CC(C)(C)C2 (stereo not drawn)	-18	1	-27	8	0	-10
CCOC(=O)C1C(=O)C=C(/C=C/c2ccc(N(C)C)cc2)CC1c1ccccc1 (stereo not drawn)	14	22*	40	6	28	41*
CCOC(=O)c1ccc2[nH]c3c(c2c1)CCCC3O (stereo not drawn)	-12	0	-10	14	18	-4
Cc1cc(SCC(=O)N2CCC(c3noc4ccc(F)cc34)CC2)nc2ccccc12	-20	0	-27	12	49*	-11
CN1C(=O)C(CC(=O)Nc2ccc(F)cc2)N(CCCc2ccccc2)C1=S (stereo not drawn)	3	3	48*	27	52	4
CC1(C)Cc2cccc(C(=O)NC3CCN(Cc4ccccc4)CC3)c2O1	8	1	-22	-6	1	-16
CCNc1c([N+](=O)[O-])c(=O)n(CC)c2ccccc12	-6	1	-27	14	14	-7
CN(CCCC(=O)NCc1ccc2c(c1)OCO2)S(=O)(=O)c1ccc([N+](=O)[O-])cc1	-3	2	-13	-4	66*	0
COc1ccc(OC)c(Nc2cc3ccccc3c(=O)[nH]2)c1	-11	1	-21	11	68*	-11
CNC(=O)CSc1nnc(C(C)C)n1C	-4	0	-4	7	20	-2
CN1CCCC1(C)C(=O)NCc1ccc(F)cc1Cl (stereo not drawn)	-15	1	x	18	x	x
O=C1c2ccccc2C(=O)N1CC(O)Cn1nnc2ccccc21 (stereo not drawn)	-16	1	-13	25	8	3
O=C(NC1CCN(Cc2ccccc2)CC1)C1CCN(S(=O)(=O)c2cccc3nsnc23)CC1	-15	1	-20	20	71*	-17
CC(C)(C)c1ccc(C(=O)NC(=S)Nc2nc3c(s2)CCCC3)cc1	19	0	-8	-9	24	-5
N#CC(=C=[N-])c1nc2ccccc2nc1-[n+]1cccc(NC(=O)c2ccccc2)c1	-3	0	-10	4	26	-6
Cc1cccn2c(=S)[nH]nc12	26*	0	x	-13	x	x
Cc1ccc(C)c(S(=O)(=O)N2CCCCC2CCNC(=O)C(=O)NCCc2ccco2)c1 (stereo not drawn)	-7	1	-2	-4	55*	-29
c1ccc(-c2ncc(-c3ccn[nH]3)s2)cc1	29*	0	-5	-16	15	-11
Cc1cc(/C=C2\SC(=S)NC2=O)c(C)n1-c1ccccc1	6	2	-18	-24	45*	-16
Cc1ccc(C)c(N2N=C(C(=O)OCc3nnc(-c4cccs4)o3)CCC2=O)c1	4	0	x	-6	x	x
CCN(CC)S(=O)(=O)c1cccc(N=NC2=C(O)CCCC2=O)c1	-4	1	-17	8	12	-2
SMILES	CHO-K1 Ca antag	M1 ag parental	OX1R antag-1	M1 PAM parental	OX1R antag-2	CHO parental Ca
O=C1[C@@H]2[C@@H](CN3CN(c4ccccc4)N=C(c4ccccc4)[C@@]23c2ccccc2)C(=O)N1c1ccccc1	-30	1	x	42*	x	x
O=C1Nc2ccccc2CN2C(=O)c3cc(Cl)ccc3NC(=O)C12 (stereo not drawn)	-18	2	x	20	x	x
Cc1ccc(N(CC(=O)NC(C)C)C(=O)CCC(=O)Nc2ccccn2)c(C)c1	-20	1	x	-8	x	x
O=C(CN1c2cccc3cccc(c23)S1(=O)=O)NCc1ccccc1Cl	16	1	x	-14	x	x
O=C(Nc1ccccc1Cl)N1CCCN(c2nc(-c3ccccc3)ns2)CC1	23	13	15	-18	74*	1
CNC(=O)COC(=O)c1ccc2c(c1)S(=O)(=O)c1ccccc1C2=O	-21	3	-8	10	74*	-12
O=[N+]([O-])c1cc(Br)c2nsnc2c1N1CCOCC1	2	0	-15	3	29*	-9
Cc1nc(-c2ccc(F)cc2)c(CC(=O)N(C)CC(=O)Nc2ccc(Cl)c(C(F)(F)F)c2)s1	-19	1	x	12	x	x
Cc1ccccc1/C=C/c1nc2ccccc2c(=O)n1CCc1ccccc1	-7	-1	-47	6	16	-12
COc1ccc(-n2cc(CN(C)CCO)c(-c3cccc(F)c3)n2)cc1	10	18*	-22	-2	11	-12
Fc1ccc(-c2cc3nc(-c4ccccc4)cc(N4CCOCC4)n3n2)cc1	-24	0	-27	12	7	-13
O=C(COc1ccccc1/C=C1\SC(=O)NC1=O)Nc1ccc(F)cc1	6	5	-22	4	77*	-4
CC1=CC(C)C2(CO)COC(c3cccnc3)C1C2C (stereo not drawn)	28*	1	7	-11	13	1
C/C(=N\NC(=O)c1ccc([N+](=O)[O-])cc1)c1cccc([N+](=O)[O-])c1	5	0	-9	18	64*	-11
Cc1ccc(S(=O)(=O)NCc2ccccn2)c(C)c1C	-6	0	-1	-9	20	-10
Cc1nn(C)cc1CN1CCCC(C(=O)c2ccc(-c3ccccc3)c(F)c2)C1 (stereo not drawn)	12	26*	-31	15	11	-9
COc1cc(/C=C2/SC(=S)N(Cc3ccccc3)C2=O)ccc1OCC(=O)O	0	1	-16	18	8	-9
COc1ccc(NC(=S)N=Nc2c(O)[nH]c3ccccc23)cc1	-5	1	3	-2	34	-12
COc1ccc2nc(NC(=O)c3ccc4ncsc4c3)sc2c1	9	4	-31	9	57*	-16
O=C(Nc1cccc(Cl)c1)Nc1ccc2nccnc2c1	17	14	8	-29	34*	10
NS(=O)(=O)c1ccc(Oc2ccc(S(N)(=O)=O)cc2)cc1	6	0	5	8	23	4
COc1ccccc1CNC(=O)CSc1ccc(-c2cccs2)nn1	-10	1	-9	12	59*	-20
COc1ccc(NC(=O)CSc2nccn2C)c([N+](=O)[O-])c1	-12	0	-12	9	19	-16
